Each structure is given as a SMILES string.

Type in all cases: ADME, organism-based
Common to all, as to details: in vivo

The test system of data set [1] is Rattus norvegicus. As to the kind of experiment: Oral bioavailability in Sprague-Dawley rat assessed as RM-4848 level in plasma at 30 mg/kg administered as single dose. In a few lines:
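Groups of three rats received a single oral dose (30 mg/kg) or intravenous dose (6 mg/kg), with serial blood sampling from 5 min to 24 h. Absolute bioavailability came from the AUC after oral versus intravenous dosing, with the AUC corrected for dose to 30 mg/kg.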

Data set [2] concerns Rattus norvegicus. As to the kind of experiment: Elimination half life in Sprague-Dawley rat assessed as RM-4848 level in plasma at 30 mg/kg, po administered as single dose. In a few lines:
(§1)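 Rats in groups of three received one compound as a single oral dose (30 mg/kg) or a single intravenous injection (6 mg/kg), with four compounds studied separately. Serial blood samples were drawn at 5, 10, 15 and 30 min and at 1, 2, 4, 8, 23 and 24 h post-dose. Plasma parent drug and metabolites were quantified and PK parameters were derived.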

Data set [3] has as its system Plasma. As to the kind of experiment: Drug metabolism in Sprague-Dawley rat assessed as RM-4848-glucuronide formation in plasma at 6.2 mg/kg, iv at 0.083 hrs post dose.
The test system of data set [4] is Rattus norvegicus. As to the kind of experiment: Tmax in Sprague-Dawley rat assessed as RM-4848-glucuronide level in plasma at 6.2 mg/kg, iv. Summed up: (§2)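 Rats in groups of three got a single oral dose (30 mg/kg) or a single intravenous injection (6 mg/kg). Serial blood samples were taken at 5, 10, 15 and 30 min and at 1, 2, 4, 8, 23 and 24 h post-dose for plasma drug and glucuronide levels. Bioavailability came from oral versus intravenous AUC after dose correction to 30 mg/kg.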

Data set [5] relates to Rattus norvegicus. Briefly: AUC (0 to t) in Sprague-Dawley rat assessed as RM-4848 level in plasma at 30 mg/kg, po administered as single dose. Summed up:
as §1

Data set [6] concerns Rattus norvegicus. Briefly: AUC (0 to t) in Sprague-Dawley rat assessed as RM-4848-glucuronide level in plasma at 30 mg/kg, po administered as single dose. Summed up:
as §1

The test system of data set [7] is Rattus norvegicus. Briefly: Tmax in Sprague-Dawley rat assessed as RM4848-glucuronide level in plasma at 30 mg/kg, po administered as single dose. Summed up:
as §2

Data set [8] deals with Rattus norvegicus. Briefly: Cmax in Sprague-Dawley rat assessed as RM-4848 level in plasma at 30 mg/kg, po administered as single dose. More on the design: dose 30 mg/kg, route oral. In a few lines: as §1
The test system of data set [9] is Rattus norvegicus. As to the kind of experiment: Cmax in Sprague-Dawley rat assessed as RM-4848-glucuronide level in plasma at 30 mg/kg, po administered as single dose. On the set-up: dose 30 mg/kg, route oral. Summed up: as §1
Data set [10] relates to Rattus norvegicus. Briefly: Cmax in Sprague-Dawley rat assessed as RM-4848 level in plasma at 6 mg/kg, iv administered as single dose. More on the design: dose 6 mg/kg, route intravenous. In a few lines: as §1
Data set [11] has as its system Rattus norvegicus. Briefly: Elimination half life in Sprague-Dawley rat assessed as RM-4848-glucuronide level at 6.2 mg/kg, iv.
For data set [12], the system named is Rattus norvegicus. As to the kind of experiment: Elimination half life in Sprague-Dawley rat assessed as RM-4848 level in plasma at 6.2 mg/kg, iv.
Data set [13] relates to Rattus norvegicus. As to the kind of experiment: AUC (0 to t) in Sprague-Dawley rat assessed as RM-4848-glucuronide level at 6 mg/kg, iv administered as single dose. Summed up:
as §1

Data set [14] has as its system Rattus norvegicus. Briefly: Cmax in Sprague-Dawley rat assessed as RM-4848-glucuronide level at 6 mg/kg, iv administered as single dose. More on the design: dose 6 mg/kg, route intravenous. Summed up:
as §1

Data set [15] concerns Rattus norvegicus. As to the kind of experiment: Elimination half life in Sprague-Dawley rat assessed as RM-4848-glucuronide level at 30 mg/kg, po administered as single dose. Summed up: as §1
Data set [16] concerns Plasma. As to the kind of experiment: Drug metabolism in Sprague-Dawley rat assessed as RM-4848 formation in plasma at 30 mg/kg, po administered as single dose measured at 0.083 to 4 hrs post dose. In a few lines: as §1
In data set [17] the test system is Plasma. As to the kind of experiment: Drug metabolism in Sprague-Dawley rat assessed as RM-4848-glucuronide formation in plasma at 30 mg/kg, po administered as single dose. In a few lines: as §1
The test system of data set [18] is Rattus norvegicus. As to the kind of experiment: Tmax in Sprague-Dawley rat assessed as RM-4848 level in plasma at 6.2 mg/kg, iv. In a few lines:
as §2

For data set [19], the system named is Rattus norvegicus. As to the kind of experiment: AUC (0 to t) in Sprague-Dawley rat assessed as RM-4848 level in plasma at 6 mg/kg, iv administered as single dose. Summed up:
as §1

Data set [20] concerns Rattus norvegicus. As to the kind of experiment: Drug level in Sprague-Dawley rat treated with RM5064 at 6.4 mg/kg, iv measured at 0.25 to 1 hrs post dose.
The subject of data set [21] is Rattus norvegicus. Briefly: Drug level in Sprague-Dawley rat treated with RM5038 at 6.4 mg/kg, iv measured at 0.25 to 1 hrs post dose.

`CC(C)(C)[C@H](N)C(=O)Oc1ccccc1C(=O)Nc1ncc(Cl)s1.Cl`: in data set [1], the F is recorded as 23%. Also, the beta t1/2 was 84 to 156 min in data set [2], 189 min in data set [11], 54.6 min in data set [12] and 206 min in data set [15]. The Drug metabolism entry in data set [3], in data set [16] and in data set [17] was “Metabolite_Detected” each time. The Tmax in [4] is 15 to 30 min; in [7], 30 min; in [18] it was 4.98 min. The AUCt amounted to 715 ng·h/mL in data set [5], 19400 ng·h/mL in [6], 7610 ng·h/mL in data set [13] and 631 ng·h/mL in data set [19]. Besides, the Cmax in data set [8] amounted to 622 ng/mL; in data set [9], 7290 ng/mL; in data set [10], 2650 ng/mL; in data set [14], 5570 ng/mL.
For `O=C(Nc1ncc(Cl)s1)c1ccccc1O`, the Drug metabolism entry in data set [20] and in [21] was “Metabolite_Detected” each time.

The values above are taken from ChEMBL document CHEMBL3997766, “Synthesis and pre-clinical studies of new amino-acid ester thiazolide prodrugs” (Eur J Med Chem, 2017).
